Cl transport mod: modulators of human KCC2 chloride dependent transport; Q9H2X9; KCC2 cells, thallium flux FluoZin-2 fluorescence; B-score of Tl+ flux slope (higher = more flux/activation; lower = inhibition) at 10 µM; 2.2% of 190,000 active; AID 1456;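 active means thallium flux slope and its plate-corrected score both differing from the plate sample mean at a set confidence after two filtering rounds, in either direction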;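 further: slope of fluorescence scaled to starting intensity during 10 to 20 s after thallium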
KCNQ1 act: potentiates or activates the human KCNQ1 potassium channel. P51787. AID 2648. B-score at 10 µM. CHO-K1 KCNQ1, thallium flux FluxOR fluorescence; stronger effect = higher value. 0.35% of 310,000 active;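 active means fluorescence ratio B-score, a plate-corrected score, at least three library SD, with initial intensity B-score within 5 SD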
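Material: CHO-K1 cells stably expressing KCNQ1. Medium: assay buffer for compound exposure, DMSO matched across wells. Reagent: K+/Tl+ depolarizing stimulus. Compound dosing: single-concentration screen. Times: 37 °C overnight plating, 90-min dark dye load, 20-min compound pretreatment. Technique: FluxOR Tl+ flux fluorescence.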
hERG rescue: compounds protecting human hERG from proarrhythmic drug block; 0.51% of 310,000 active; activation (rescue from dofetilide block), less the hit threshold, % at 10 µM; CHO-hERG, FluxOR thallium flux, dofetilide IC70 present;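 active means activation above the mean of controls blocked by dofetilide plus 5 SD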;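 further: thallium influx through hERG after potassium depolarization seen as dye fluorescence rise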
KCNQ1 block: blocks the human KCNQ1 potassium channel | 1.3% of 310,000 active | CHO-K1 KCNQ1, FluxOR thallium flux fluorescence; stronger effect = higher value | AID 2642 | B-score at 10 µM | P51787;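 active means compounds whose thallium flux B-score, printed positive for inhibition, exceeds three library SD while starting fluorescence stays within three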;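 further: channel opened by potassium depolarization with thallium stimulus after 20 min compound exposure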
KCNK3 block: human KCNK3 channel inhibition, primary screen | O14649 | CHO-KCNK3 thallium flux, FluxOR fluorescence; stronger effect = lower value | B-score at 10 µM | 0.84% of 340,000 active | AID 602410;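 active means B-score under library mean minus 4 SD, starting fluorescence ratio at most library mean plus 5 SD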;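 further: more negative B-score means stronger inhibition of thallium flux through KCNK3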
KCNK9 block: blocks the human KCNK9 two-pore domain potassium channel. Q9NPC2. HEK293 KCNK9, FluxOR thallium flux fluorescence; stronger effect = lower value. B-score at 10 µM. 1.2% of 310,000 active;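 active means ratio B-score over 3 SD below the library mean, with starting fluorescence within 5 SD of its mean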;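 further: negative B-score means less thallium flux so channel inhibition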
Target sequence (Q9NPC2 whole entry, looked up, the tested form may be a part): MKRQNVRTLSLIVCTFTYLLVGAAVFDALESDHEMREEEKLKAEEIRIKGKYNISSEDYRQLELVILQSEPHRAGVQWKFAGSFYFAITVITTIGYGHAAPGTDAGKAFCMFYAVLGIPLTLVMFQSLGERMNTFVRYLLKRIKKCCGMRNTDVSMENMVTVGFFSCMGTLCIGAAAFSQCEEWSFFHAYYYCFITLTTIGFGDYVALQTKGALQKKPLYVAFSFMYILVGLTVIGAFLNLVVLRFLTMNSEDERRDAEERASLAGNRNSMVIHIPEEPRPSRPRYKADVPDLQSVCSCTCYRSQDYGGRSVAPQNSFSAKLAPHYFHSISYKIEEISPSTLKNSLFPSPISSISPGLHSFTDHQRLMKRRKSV
KCNK9 block conf: confirmation of human KCNK9 potassium channel inhibitors; AID 492992; inhibition, % at 10 µM; HEK293 KCNK9 cells, FluxOR thallium flux fluorescence; shares compounds with KCNK9 block; 43% of 4,900 active;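 active means thallium signal inhibited by more than 5 SD of the compound-free buffer control wells, on both duplicate plates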
Kir21 sel: mouse Kir2.1 off-target activity of KCNK9 modulators. shares compounds with KCNK9 block. AID 492993. Kir2.1 cells, FluxOR thallium flux fluorescence. inhibition, % at 10 µM. 4% of 4,900 active;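 active means thallium signal drop more than 5 SD beyond the mean of the no-compound control wells, seen in both duplicate plates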;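 further: signal is fluorescence rise after thallium addition divided by baseline fluorescence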
KCNK9 uninduced: second check of KCNK9 modulator effects in non-induced HEK293 cells; inhibition, % at 10 µM; FluxOR thallium flux; shares compounds with KCNK9 block; AID 492997; 40% of 4,900 active;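 active means thallium signal drop beyond 5 SD of the untreated control mean, on both duplicate plates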
A number is an active result; . = inactive; / = no result given. Hits are enriched below; roughly 4.1% of the tested compounds scored in any of these assays.

SMILES | Cl transport mod | KCNQ1 act | hERG rescue | KCNQ1 block | KCNK3 block | KCNK9 block | KCNK9 block conf | Kir21 sel | KCNK9 uninduced
CCCCNC(=O)C(C#N)c1nc2ccccc2nc1N1CCCC1 (centres undefined) | . | . | . | . | / | . | / | / | /
Nc1ccc(CSc2ccc(Cl)cc2)c(Cl)c1 | / | / | / | / | . | / | / | / | /
Cc1ccc(Cn2c(SCC(=O)N/N=C/c3ccc(C)o3)nc3ccccc32)cc1 | . | . | . | . | . | -21 | 55% | . | 41%
O=C(CSc1nnc(-c2ccccc2F)o1)N1CCCC1 | / | . | . | . | . | . | / | / | /
CCn1nc(C(=O)OCC(=O)c2cc(C)n(Cc3cccs3)c2C)c2ccccc2c1=O | . | . | . | . | . | . | . | . | .
CN(C)CCNc1nc2sc3c(c2c(=O)n1CCc1ccccc1)CCCCC3 | . | . | . | . | . | . | / | / | /
CC(C)(C)c1ccc(/C=C2\Oc3cc(O)ccc3C2=O)cc1 | / | . | . | . | . | . | / | / | /
CCOC(=O)c1c(C)c(C(=O)N2CCN(c3cccc(Cl)c3)CC2)c(C)n1C | / | . | . | . | . | . | . | . | .
c1ccc(-c2cc3c(N4CCN(c5ncccn5)CC4)ncnc3s2)cc1 | . | . | . | . | . | . | . | . | .
CCOc1ccc(NC(=O)CN(C)C(=O)C2CCCO2)cc1OCC (centres undefined) | / | / | / | / | . | / | / | / | /
COc1ccccc1N1CCN(Cc2cc3c(cc2Br)OCCO3)CC1 | / | . | . | . | . | . | . | . | .
Cc1cc(C)nc(N/C(=N\S(=O)(=O)Cc2ccccc2)Nc2ccc(F)c(Cl)c2)n1 | . | . | . | . | . | -12.8 | . | . | .
Cc1ccc(C)c(NC(=S)Nc2ncccc2C)c1 | . | . | . | . | . | . | / | / | /
O=c1cc(N2CCCCC2)c(-c2ccccc2)nn1Cc1cccc(Cl)c1 | . | . | . | . | . | . | / | / | /
CCc1ccccc1NC(=O)CN(C)C(=O)COC(=O)c1c(Cl)cccc1Cl | / | / | / | / | . | / | / | / | /
S=c1[nH]nc(-c2ccccc2)o1 | . | . | . | . | . | . | / | / | /
O=C(O)c1ccccc1C(=O)Nc1ccc(Oc2ccc3ccccc3c2)cc1 | . | . | . | . | . | . | . | . | .
Cc1ccc2oc(-c3cccc(NC(=S)NC(=O)/C=C/c4ccco4)c3)nc2c1 | . | . | . | . | . | . | . | . | .
CCN1C[C@@H]2[C@@H]3C(=O)N(C)C(=O)[C@@H]3[C@](Cc3ccccc3)(C(=O)OC)N2C1=NCc1ccccc1 | / | / | / | / | . | / | / | / | /
O=c1c2ccccc2nc(/C=C/c2ccc(Br)cc2)n1CCO | / | . | . | . | . | . | / | / | /
CN(Cc1ccccc1)c1nc(N)c([N+](=O)[O-])c(NCc2ccccc2)n1 | . | . | . | . | . | -10.2 | 57.0% | . | 57.0%
CN1N=C(c2ccc(Cl)cc2)CC(c2ccc(Cl)cc2)C1=O (centres undefined) | . | . | . | . | . | -11 | 38% | . | 40%
Cc1ncc(CN2CCCC(C(=O)Nc3ccc(-c4cccc(F)c4)cc3)C2)cn1 (centres undefined) | / | . | . | . | . | . | / | / | /
COC(=O)N=Nc1c(O)n(Cc2ccccc2)c2ccccc12 | . | . | . | . | . | . | / | / | /
CCOC(=O)c1c(C)oc2ccc(O)c(CN(C)C)c12 | . | . | . | . | . | . | / | / | /
SMILES | Cl transport mod | KCNQ1 act | hERG rescue | KCNQ1 block | KCNK3 block | KCNK9 block | KCNK9 block conf | Kir21 sel | KCNK9 uninduced
O=C(CSc1nc(-c2ccccc2Cl)ns1)c1ccc(Cl)cc1 | . | . | . | . | . | -12.3 | 46.0% | . | 43.0%
CSc1ccc(CN(C)C(=O)C(Cc2ccccc2)NC(=O)c2ccccc2)cc1 (centres undefined) | / | . | . | . | . | . | / | / | /
Nc1ncnc2c1ncn2[C@@H]1O[C@H](CNCc2ccc(-n3cccn3)cc2)[C@@H](O)[C@H]1O | / | / | / | / | . | / | / | / | /
COc1ccccc1OCC(=O)NCCSCc1ccc(Cl)cc1 | . | . | . | . | . | . | . | . | .
CCOC(=O)c1cc(C)[nH]c(=S)c1C#N | / | . | . | . | . | . | / | / | /
Cc1ccc(NC(=O)CSc2nc(N)cc(=O)[nH]2)cc1S(=O)(=O)N1CCCCC1 | / | / | / | / | . | / | / | / | /
O=C(/C=C/c1ccco1)NC(=S)Nc1ccccc1N1CCOCC1 | . | . | . | . | . | . | / | / | /
Cc1ccc(C(c2nnnn2C2CCCC2)N2c3ccccc3CC2C)cc1 (centres undefined) | . | . | . | 7 | . | -11 | 70% | . | 50%
COc1cc2c(cc1NC(=O)CSc1nnc(Cc3cccs3)n1C)oc1ccccc12 | . | . | . | . | . | . | / | / | /
COc1ccc2[nH]c3c(c2c1)CCN1C(=O)C(CC(=O)NCC24CC5CC(CC(C5)C2)C4)C[C@H](C(=O)N(C(C)C)C(C)C)[C@@]31C (some centres undefined) | / | / | / | / | . | / | / | / | /
O=C(Nc1c(Br)cc2c(c1Br)Cc1ccccc1-2)C(Cl)Cl | / | / | / | / | . | / | / | / | /
S=C1NCCC12C(=S)Nc1ccccc12 (centres undefined) | / | . | . | . | . | . | / | / | /
C=CCn1c(=O)c2ccccc2n2c(SCC(C)=O)nnc12 | / | . | . | . | . | . | / | / | /
O=C(Nc1ccc(C(=O)N2CCCCC2)cc1)c1ccc([N+](=O)[O-])cc1 | / | . | . | . | . | . | / | / | /
O=C(OCc1ccc(Cl)cc1)c1ccccc1C(=O)c1ccccc1 | . | . | . | . | . | -11.9 | 52.5% | 33.5% | 49.0%
O=C(CCCc1ccccc1)Nc1ccnn1C1CCN(Cc2ccc(CO)o2)CC1 | / | . | . | . | . | . | / | / | /
CC(NC(=O)Cn1nc(C(F)(F)F)c2c1CCC2)c1ccccc1 (centres undefined) | . | . | . | . | . | . | . | . | 30.5%
CCn1c(CNc2ccc(C(=O)O)cc2)nc2ccccc21 | . | . | . | . | . | . | / | / | /
COc1cc(OC)c(C(=O)/C=C/c2ccc(OCc3ccccc3)c(OC)c2)c(OC)c1 | / | . | . | . | . | . | / | / | /
O=C1Cc2c([nH]c3ccc([N+](=O)[O-])cc23)-c2ccccc2N1 | / | / | / | / | . | / | / | / | /
COc1cc(-c2noc(C)c2C(=O)NCCCn2ccnc2)cc(OC)c1OC | / | / | / | / | . | / | / | / | /
